Results reported in ChEMBL document CHEMBL1136923, “Highly potent, orally available anti-inflammatory broad-spectrum chemokine inhibitors” (J Med Chem, 2009).

Tests used:
[1] = target: C-C chemokine receptor type 2 (Homo sapiens) (UniProt P41597); test: Antagonist activity at CCR2 in human THP1 cells assessed as inhibition of CCL2-induced chemotaxis after 2 hrs by microtiter format trans-well migration assay; assay type: functional, cell-based; conditions: THP-1
Procedure, shortened: (§1)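 Microtiter trans-well migration assay in Gey's balanced salt solution with 1 mg/mL endotoxin-free BSA, no fetal calf serum. Migration ran 2 h at 37 °C. Compounds dissolved in DMSO and added to both top and bottom compartments, final DMSO 1%.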

[2] = target: C-C chemokine receptor type 2 (Homo sapiens) (UniProt P41597); test: Antagonist activity at CCR2 in human THP1 cells assessed as inhibition of CCL2-induced chemotaxis at 10 nM after 2 hrs by microtiter format trans-well migration assay; assay type: functional, cell-based; conditions: THP-1; procedure, shortened: as §1
[3] = target: C-C chemokine receptor type 2 (Homo sapiens) (UniProt P41597); test: Antagonist activity at CCR2 in human THP1 cells assessed as inhibition of CCL2-induced chemotaxis at 0.1 nM after 2 hrs by microtiter format trans-well migration assay; assay type: functional, cell-based; conditions: THP-1; procedure, shortened: as §1
[4] = AUC (0 to t) in Sprague-Dawley rat at 1 mg/kg, iv administered as single dose; assay type: ADME, organism-based, Plasma; set-up: dose 1 mg/kg, route intravenous; conditions: Sprague-Dawley, plasma
Procedure, shortened: (§2)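 Male Sprague-Dawley rats, three per compound per route, single dose. IV vehicle 5% DMSO in 0.9% saline; oral gavage vehicle 1% carboxymethylcellulose in 0.9% saline; fed ad libitum. Plasma taken 5–480 min post-dose, extracted with 0.1% formic acid in acetonitrile, quantified by LC/MS/MS (positive mode). AUC(0–t) by linear/log trapezoidal rule; IV curve back-extrapolated assuming initial volume 0.26 L/kg.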

Mus musculus [5] = test: Antiinflammatory activity in mouse assessed as inhibition of LPS-induced TNFalpha upregulation at 0.0016 ug, sc measured 2 hrs after LPS challenge; assay type: functional
Procedure, shortened: (§3)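 Murine sublethal endotoxemia: LPS given intraperitoneally, with serum TNF-α measured 2 h after the LPS injection as the end point. Compound was given subcutaneously or orally. Vehicle was 0.6% DMSO and 1% carboxymethylcellulose (final concentrations) in sterile water. Effect is reported as % relative to control.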

Mus musculus [6] = test: Antiinflammatory activity in sc dosed mouse assessed as inhibition of LPS-induced TNFalpha upregulation measured 2 hrs after LPS challenge relative to control; assay type: functional
Procedure, shortened: (§4)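 Murine sublethal LPS endotoxemia screen. LPS is injected intraperitoneally and serum TNF-α is measured 2 h later as the end point. Compound is given subcutaneously or orally in a vehicle of 0.6% DMSO plus 1% carboxymethylcellulose (final concentrations) in sterile water. Values are % relative to control.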

Mus musculus [7] = test: Antiinflammatory activity in mouse assessed as inhibition of LPS-induced TNFalpha upregulation at 540 pg, po measured 2 hrs after LPS challenge; assay type: functional; procedure, shortened: as §4
Mus musculus [8] = test: Antiinflammatory activity in mouse assessed as inhibition of LPS-induced TNFalpha upregulation at 0.0027 ug, po measured 2 hrs after LPS challenge; assay type: functional; procedure, shortened: as §3
Mus musculus [9] = test: Antiinflammatory activity in mouse assessed as inhibition of LPS-induced TNFalpha upregulation at 0.016 ug, sc measured 2 hrs after LPS challenge; assay type: functional; procedure, shortened: as §3
Mus musculus [10] = test: Antiinflammatory activity in mouse assessed as inhibition of LPS-induced TNFalpha upregulation at 0.068 ug, po measured 2 hrs after LPS challenge; assay type: functional; procedure, shortened: as §3
[11] = Cmax in Sprague-Dawley rat at 3 mg/kg, po administered as single dose; assay type: ADME, organism-based; set-up: dose 3 mg/kg, route oral; conditions: in vivo
Procedure, shortened: (§5)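 Male Sprague-Dawley rats, three per compound, receive a single oral dose by gavage in 1% carboxymethylcellulose in 0.9% saline, with food and water ad libitum. Plasma is sampled from 5 to 480 min and drug is quantified by positive-mode LC/MS/MS after acetonitrile/formic acid extraction. The lower limit of quantitation is about 2 ng/mL. Exposure is AUC(0→t) by the linear/log trapezoidal rule, and F is oral fractional bioavailability.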

[12] = target: C-C chemokine receptor type 2 (Homo sapiens) (UniProt P41597); test: Antagonist activity at CCR2 in human THP1 cells assessed as inhibition of CCL2-induced chemotaxis at 100 nM after 2 hrs by microtiter format trans-well migration assay; assay type: functional, cell-based; conditions: THP-1; procedure, shortened: as §1
Mus musculus [13] = test: Antiinflammatory activity in po dosed mouse assessed as inhibition of LPS-induced TNFalpha upregulation measured 2 hrs after LPS challenge; assay type: functional
[14] = target: C-C chemokine receptor type 2 (Homo sapiens) (UniProt P41597); test: Antagonist activity at CCR2 in human THP1 cells assessed as inhibition of CCL2-induced chemotaxis at 1000 nM after 2 hrs by microtiter format trans-well migration assay; assay type: functional, cell-based; conditions: THP-1; procedure, shortened: as §1
Mus musculus [15] = test: Antiinflammatory activity in mouse assessed as inhibition of LPS-induced TNFalpha upregulation at 0.0186 mg, po measured 2 hrs after LPS challenge; assay type: functional; procedure, shortened: as §3
Mus musculus [16] = test: Antiinflammatory activity in sc dosed mouse assessed as inhibition of LPS-induced TNFalpha upregulation measured 2 hrs after LPS challenge; assay type: functional
Mus musculus [17] = test: Antiinflammatory activity in mouse assessed as inhibition of LPS-induced TNFalpha upregulation at 0.0066 ug, sc measured 2 hrs after LPS challenge; assay type: functional; procedure, shortened: as §3
Mus musculus [18] = test: Antiinflammatory activity in mouse assessed as inhibition of LPS-induced TNFalpha upregulation at 0.0186 ug, po measured 2 hrs after LPS challenge; assay type: functional; procedure, shortened: as §3
[19] = Clearance in Sprague-Dawley rat at 1 mg/kg, iv administered as single dose; assay type: ADME, organism-based; set-up: dose 1 mg/kg, route intravenous; conditions: in vivo
Procedure, shortened: (§6)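 Male Sprague-Dawley rats, three per compound, receive a single intravenous dose in 5% DMSO in 0.9% saline. Food and water are given ad libitum. Plasma is taken at 5, 15, 30, 60, 120, 180, 240 and 480 min. Drug is measured by LC/MS/MS after extraction with 0.1% formic acid in acetonitrile. The curve is back-extrapolated to time zero assuming an initial volume of 0.26 L/kg.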

Mus musculus [20] = test: Antiinflammatory activity in po dosed mouse assessed as inhibition of LPS-induced TNFalpha upregulation measured 2 hrs after LPS challenge relative to control; assay type: functional; procedure, shortened: as §4
[21] = Half life in Sprague-Dawley rat at 1 mg/kg, iv administered as single dose; assay type: ADME, organism-based; set-up: dose 1 mg/kg, route intravenous; conditions: in vivo; procedure, shortened: as §6
Mus musculus [22] = test: Antiinflammatory activity in mouse assessed as inhibition of LPS-induced TNFalpha upregulation at 0.016 mg, sc measured 2 hrs after LPS challenge; assay type: functional; procedure, shortened: as §3
[23] = Volume of distribution at steady state in Sprague-Dawley rat at 1 mg/kg, iv administered as single dose; assay type: ADME, organism-based; set-up: dose 1 mg/kg, route intravenous; conditions: in vivo, read-out: Vdss; procedure, shortened: as §6
[24] = Fractional bioavailability in Sprague-Dawley rat at 3 mg/kg, po administered as single dose; assay type: ADME, organism-based; conditions: in vivo; procedure, shortened: as §5
[25] = target: C-C chemokine receptor type 2 (Homo sapiens) (UniProt P41597); test: Antagonist activity at CCR2 in human THP1 cells assessed as inhibition of CCL2-induced chemotaxis at 1 nM after 2 hrs by microtiter format trans-well migration assay; assay type: functional, cell-based; conditions: THP-1; procedure, shortened: as §1
Mus musculus [26] = test: Antiinflammatory activity in mouse assessed as inhibition of LPS-induced TNFalpha upregulation at 0.00016 mg, sc measured 2 hrs after LPS challenge; assay type: functional
Procedure, shortened: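 Murine sublethal endotoxemia: LPS given intraperitoneally, serum TNF-α measured 2 h after LPS injection. Compound vehicle 0.6% DMSO plus 1% carboxymethylcellulose (final concentrations) in sterile water.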

Mus musculus [27] = test: Antiinflammatory activity in mouse assessed as inhibition of LPS-induced TNFalpha upregulation at 0.0016 mg, sc measured 2 hrs after LPS challenge; assay type: functional; procedure, shortened: as §3
Rattus norvegicus = test: Plasma concentration in Sprague-Dawley rat at 3 mg/kg, po administered as single dose; assay type: ADME, organism-based; set-up: dose 3 mg/kg, route oral; conditions: in vivo; procedure, shortened: as §5
Mus musculus [28] = test: Antiinflammatory activity in mouse assessed as inhibition of LPS-induced TNFalpha upregulation at 0.75 ug, po measured 2 hrs after LPS challenge; assay type: functional; procedure, shortened: as §3
[29] = AUC (0 to t) in Sprague-Dawley rat at 3 mg/kg, po administered as single dose; assay type: ADME, organism-based; set-up: dose 3 mg/kg, route oral; conditions: plasma; procedure, shortened: as §2

Chain of C-C chemokine receptor type 2 (Homo sapiens) (P41597 whole entry, looked up): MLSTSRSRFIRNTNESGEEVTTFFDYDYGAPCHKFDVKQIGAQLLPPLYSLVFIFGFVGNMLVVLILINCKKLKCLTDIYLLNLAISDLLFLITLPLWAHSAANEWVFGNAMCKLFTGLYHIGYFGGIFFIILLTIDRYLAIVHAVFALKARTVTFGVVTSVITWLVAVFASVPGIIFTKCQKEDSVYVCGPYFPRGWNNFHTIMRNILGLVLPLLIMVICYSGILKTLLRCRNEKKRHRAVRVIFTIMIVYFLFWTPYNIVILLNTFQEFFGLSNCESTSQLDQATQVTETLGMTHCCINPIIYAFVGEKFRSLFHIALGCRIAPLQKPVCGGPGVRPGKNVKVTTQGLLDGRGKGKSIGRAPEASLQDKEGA

`CC1(C(=O)N[C@H]2CCCCNC2=O)CCCCC1` showed an ED50 [1] of 0.09 nM, an inhibition [2] of 100% and an inhibition [3] of 38%. The AUC(0-t) [4] was 48.3 ng·h/mL, the “inhibition (INH)” value (Mus musculus [5]) was 11% and the “inhibition (INH)” value (Mus musculus [6]) was 90%. The “inhibition (INH)” value (Mus musculus [7]) was -1%, the “inhibition (INH)” value (Mus musculus [8]) was 14% and the “inhibition (INH)” value (Mus musculus [9]) was 71%. The “inhibition (INH)” value (Mus musculus [10]) was 64%, the Cmax [11] was 3 ng/mL and the inhibition [12] was 99%. The ED50 (Mus musculus [13]) was 0.33 µg/kg, the inhibition [14] was 100% and the “inhibition (INH)” value (Mus musculus [15]) was 90%. For the same molecule, the ED50 (Mus musculus [16]) was 0.33 µg/kg, the “inhibition (INH)” value (Mus musculus [17]) was 52% and the “inhibition (INH)” value (Mus musculus [18]) was 64%. For the same molecule, the clearance [19] was 55 mL/min/kg, the “inhibition (INH)” value (Mus musculus [20]) was 90% and the half-life [21] was 11 min. For the same molecule, the “inhibition (INH)” value (Mus musculus [22]) was 88%, the Vd [23] was 0.6 L/kg and the bioavailability [24] was 5%. For the same molecule, the inhibition [25] was 98%, the “inhibition (INH)” value (Mus musculus [26]) was 74% and the “inhibition (INH)” value (Mus musculus [27]) was 73%. For the same molecule, the Cp (Rattus norvegicus) was under 2 ng/mL, the “inhibition (INH)” value (Mus musculus [28]) was 70% and the AUC(0-t) [29] was 7.17 ng·h/mL.
